Experimental data from different studies.
Each line is one published result; the experiments were not run side by side.
Target: Serine/threonine-protein kinase WNK3 (WNK3, Homo sapiens, UniProt Q9BYP7)

Cc1nccc(COC(=O)N2C[C@@H]3[C@@H](CNC(=O)c4ccc5[nH]nnc5c4)[C@@H]3C2)n1 — remaining binding (cell-free assay; competition with immobilised ligand; 1 µM): 91%
C[C@H]1CCN(c2nccc(-c3cnn4ncccc34)n2)C1 — remaining binding (binding; 1 µM): 98%
C[C@@H](c1ccc(-n2cnc3c(N)ncnc32)cc1)N1CCc2nn(C)c(Cc3ccccc3)c2C1=O — remaining binding (binding; competition with immobilised ligand; 0.1 µM): 100%
CN(C)c1ncc(F)c(-c2cnn3ncccc23)n1 — remaining binding (binding; 1 µM): 90%
CNCc1ccccc1-c1csc([C@H](C)Nc2nc(C)nc3cc(OC)c(OC)cc23)c1 — remaining binding (cell-free assay; competition with immobilised ligand; 1 µM): 98%
CN(c1nccc(-c2cnn3ncccc23)n1)C1CC1 — remaining binding (binding; 1 µM): 100%
COc1ccc2c(c1)O[C@@H](c1ccc(OC)c(OC)c1)C[C@H]2NC(=O)C1(c2ccc3c(c2)OC(F)(F)O3)CC1 — remaining binding (cell-free assay; competition with immobilised ligand; 1 µM): 100%
COc1ncc2cc3ccccc3nc2c1C#N — remaining binding (cell-free assay; competition with immobilised ligand; 5 µM): 96%
Cn1cc(Cl)c2c(Oc3c(F)cc(Nc4cc(Cl)nc(N)n4)cc3F)ccnc21 — remaining binding (cell-free assay; competition with immobilised ligand; 0.1 µM): 95%
O=C(NCC1CCOCC1)c1n[nH]cc1NC(=O)c1c(F)cccc1F — remaining binding (binding; competition with immobilised ligand; 1 µM): 95%
Cc1cnc(Nc2ccc(C(=O)N3CCC(N4CCCC4)CC3)cc2)nc1-c1cc2ccccc2s1 — remaining binding (binding; competition with immobilised ligand; 1 µM): 100%
Cc1cc(-n2nc(Cc3cc(F)cc(C(F)(F)F)c3)nc2C)ccc1C(N)=O — remaining binding (cell-free assay; competition with immobilised ligand; 1 µM): 100%
COc1ccnn2ncc(-c3ccnc(N(C)C)n3)c12 — remaining binding (binding; 1 µM): 92%
CC1=C(C#N)[C@@H](c2ccc3[nH]nc(C)c3c2)C(C#N)=C(c2ccc(Cl)cc2)N1 — remaining binding (cell-free assay; competition with immobilised ligand; 1 µM): 100%
CCN1CCN(Cc2ccc(C(=O)Nc3ccc(C)c(Oc4ccc5c(c4)CC(=O)N5)c3)cc2C(F)(F)F)CC1 — remaining binding (binding; competition with immobilised ligand; 1 µM): 100%
O=C(NCCCN1CCOCC1)c1ccc(Nc2nccc(-c3cc4ccccc4s3)n2)cc1 — remaining binding (binding; competition with immobilised ligand; 1 µM): 100%
N[C@H]1CCN(c2nccc(-c3cnn4ncccc34)n2)C1 — remaining binding (binding; 1 µM): 90%
c1cncc(-c2cccc(Nc3nccc(NC4CCCCC4)n3)c2)c1 — remaining binding (binding; competition with immobilised ligand; 10 µM): 94%
CN(C)c1nccc(-c2cnn3ncccc23)n1 — remaining binding (binding; 1 µM): 100%
COc1cnc(Nc2cccc(S(N)(=O)=O)c2)nc1N1CCN(c2ccccc2)CC1 — remaining binding (binding; competition with immobilised ligand; 1 µM): 97%
O=C(NCCCN1CCOCC1)c1ccc(Nc2ncc(Cl)c(-c3ccc(Cl)s3)n2)cc1 — remaining binding (binding; competition with immobilised ligand; 1 µM): 100%
FC(F)(F)Oc1cccc(-c2cnc3ccc(-c4ccncc4)nn23)c1 — remaining binding (binding; competition with immobilised ligand; 5 µM): 77%
